Source: ChEMBL document CHEMBL2086239, “Synthesis and biological evaluation of combretastatin-amidobenzothiazole conjugates as potential anticancer agents” (Eur J Med Chem, 2012)

Key:
Type in all cases: functional
UACC-62 = assay: Growth inhibition of human UACC62 cells after 48 hrs by SRB assay; details: UACC-62, 48 h
Outline: (§1)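 NCI 60-cell-line panel, five-dose testing after preliminary screen; sulforhodamine B protein assay in DMEM with 10% FBS, 37 °C, 5% CO2, 100% humidity. Cells seeded and incubated 24 h before compound addition, then exposed 48 h. Absorbance read at 560 nm; growth percentage relative to control wells; GI50 taken as concentration giving 50% growth inhibition.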

SK-MEL-2 = assay: Growth inhibition of human SK-MEL-2 cells after 48 hrs by SRB assay; details: SK-MEL-2, 48 h; outline: as §1
A549 [1] = assay: Growth inhibition of human A549 cells after 48 hrs by SRB assay; details: A549, 48 h
Outline: (§2)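 NCI 60-cell-line screen: after preliminary screening, tested at five dose concentrations on 59 human tumour lines covering leukemia, lung, colon, CNS, melanoma, ovarian, renal, prostate and breast.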

SN12C = assay: Growth inhibition of human SN12C cells after 48 hrs by SRB assay; outline: as §1
CAKI-1 = assay: Growth inhibition of human Caki1 cells after 48 hrs by SRB assay; details: CAKI-1, 48 h; outline: as §2
MDA-MB-435 = assay: Growth inhibition of human MDA-MB-435 cells after 48 hrs by SRB assay; details: MDA-MB-435, 48 h; outline: as §2
COLO 205 [2] = assay: Cytotoxicity against human COLO205 cells after 48 hrs assessed as inhibition of cell growth at 10 uM after 48 hrs by SRB assay relative to control; details: COLO 205, 48 h, read-out: GI
Outline: (§3)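 SRB protein assay in DMEM with 10% FBS at 37 °C, 5% CO2, 100% relative humidity. Cells seeded in 96-well plates, incubated 24 h, then exposed to drug at 10 µM for 48 h and processed per standard protocol. Absorbance read at 560 nm; growth percentage calculated for test wells relative to control wells.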

RXF 393 = assay: Growth inhibition of human RXF393 cells after 48 hrs by SRB assay; details: RXF 393, 48 h; outline: as §2
COLO 205 [3] = assay: Growth inhibition of human COLO205 cells after 48 hrs by SRB assay; details: COLO 205, 48 h; outline: as §2
OVCAR-8 = assay: Growth inhibition of human OVCAR8 cells after 48 hrs by SRB assay; details: OVCAR-8, 48 h; outline: as §2
A549 [4] = assay: Cytotoxicity against human A549 cells assessed as inhibition of cell growth at 10 uM after 48 hrs by SRB assay relative to control; details: A549, 48 h, read-out: GI; outline: as §3
Hs-578T = assay: Growth inhibition of human Hs578T cells after 48 hrs by SRB assay; outline: as §2
SK-OV-3 = assay: Growth inhibition of human SKOV3 cells after 48 hrs by SRB assay; details: SK-OV-3, 48 h; outline: as §1
NCI/ADR-RES = assay: Growth inhibition of human NCI/ADR-RES cells after 48 hrs by SRB assay; outline: as §2
A498 = assay: Growth inhibition of human A498 cells after 48 hrs by SRB assay; details: A498, 48 h; outline: as §2
CCRF-CEM = assay: Growth inhibition of human CCRF-CEM cells after 48 hrs by SRB assay; outline: as §2
OVCAR-3 = assay: Growth inhibition of human OVCAR3 cells after 48 hrs by SRB assay; details: OVCAR-3, 48 h; outline: as §2
SW-620 = assay: Growth inhibition of human SW620 cells after 48 hrs by SRB assay; details: SW-620, 48 h; outline: as §1
NCI-H522 = assay: Growth inhibition of human NCI-H522 cells after 48 hrs by SRB assay; details: NCI-H522, 48 h; outline: as §2
MOLT-4 = assay: Growth inhibition of human MOLT4 cells after 48 hrs by SRB assay; details: MOLT-4, 48 h; outline: as §2
MCF7 [5] = assay: Cell cycle arrest in human MCF7 cells assessed as accumulation at G2/M phase at 4 uM after 24 hrs by FACS analysis (reference value: 34.88%)
OVCAR-5 = assay: Growth inhibition of human OVCAR5 cells after 48 hrs by SRB assay; details: OVCAR-5, 48 h; outline: as §2
SNB-75 = assay: Growth inhibition of human SNB75 cells after 48 hrs by SRB assay; details: SNB-75, 48 h; outline: as §1
OVCAR-4 = assay: Growth inhibition of human OVCAR4 cells after 48 hrs by SRB assay; details: OVCAR-4, 48 h; outline: as §2
PC-3 [6] = assay: Growth inhibition of human PC3 cells after 48 hrs by SRB assay; details: PC-3, 48 h; outline: as §2
LOX IMVI = assay: Growth inhibition of human LOXIMVI cells after 48 hrs by SRB assay; outline: as §2
MCF7 [7] = assay: Cell cycle arrest in human MCF7 cells assessed as accumulation at G1 phase at 4 uM after 24 hrs by FACS analysis (reference value: 58.33%)
IMR-32 = assay: Cytotoxicity against human IMR32 cells after 48 hrs assessed as inhibition of cell growth at 10 uM after 48 hrs by SRB assay relative to control; details: IMR-32, 48 h, read-out: GI; outline: as §3
SF-268 = assay: Growth inhibition of human SF268 cells after 48 hrs by SRB assay; details: SF-268, 48 h; outline: as §2
HOP-62 = assay: Growth inhibition of human HOP62 cells after 48 hrs by SRB assay; details: HOP-62, 48 h; outline: as §2
HCT-15 = assay: Growth inhibition of human HCT15 cells after 48 hrs by SRB assay; details: HCT-15, 48 h; outline: as §2
SF-539 = assay: Growth inhibition of human SF539 cells after 48 hrs by SRB assay; details: SF-539, 48 h; outline: as §1
HCT-116 = assay: Growth inhibition of human HCT116 cells after 48 hrs by SRB assay; details: HCT-116, 48 h; outline: as §2
U-251 = assay: Growth inhibition of human U251cells after 48 hrs by SRB assay; details: U-251, 48 h; outline: as §1
PC-3 [8] = assay: Cytotoxicity against human PC3 cells after 48 hrs assessed as inhibition of cell growth at 10 uM after 48 hrs by SRB assay relative to control; details: PC-3, 48 h, read-out: GI; outline: as §3
T47D = assay: Growth inhibition of human T47D cells after 48 hrs by SRB assay; outline: as §1
RPMI-8226 = assay: Growth inhibition of human RPMI8226 cells after 48 hrs by SRB assay; details: RPMI-8226, 48 h; outline: as §2
NCI-H460 = assay: Growth inhibition of human NCI-H460 cells after 48 hrs by SRB assay; details: NCI-H460, 48 h; outline: as §2
786-0 = assay: Growth inhibition of human 786-0 cells after 48 hrs by SRB assay; details: 786-0, 48 h; outline: as §2
SR = assay: Growth inhibition of human SR cells after 48 hrs by SRB assay; outline: as §1
ACHN = assay: Growth inhibition of human ACHN cells after 48 hrs by SRB assay; outline: as §2
EKVX = assay: Growth inhibition of human EKVX cells after 48 hrs by SRB assay; outline: as §2
DU-145 = assay: Growth inhibition of human DU145 cells after 48 hrs by SRB assay; details: DU-145, 48 h; outline: as §2

Molecule COc1ccc2nc(NC(=O)COc3cc(/C=C\c4cc(OC)c(OC)c(OC)c4)ccc3OC)sc2c1 has a GI50 (UACC-62) of 5930 nM, a GI50 (SK-MEL-2) of 4070 nM and a GI50 (A549 [1]) of 5190 nM. The GI50 (SN12C) was 5750 nM, the GI50 (CAKI-1) was 3200 nM and the GI50 (MDA-MB-435) was 1160 nM. It also gave an inhibition of growth at 10 µM (COLO 205 [2]) of 56%, a GI50 (RXF 393) of 2500 nM and a GI50 (COLO 205 [3]) of 3890 nM. It also gave a GI50 (OVCAR-8) of 5280 nM, an inhibition of growth at 10 µM (A549 [4]) of 45% and a GI50 (Hs-578T) of 4150 nM. The GI50 (SK-OV-3) was 4690 nM, the GI50 (NCI/ADR-RES) was 2300 nM and the GI50 (A498) was 3500 nM. The GI50 (CCRF-CEM) was 3870 nM, the GI50 (OVCAR-3) was 2170 nM and the GI50 (SW-620) was 5100 nM. It also gave a GI50 (NCI-H522) of 3090 nM, a GI50 (MOLT-4) of 3870 nM and an Activity (MCF7 [5]) of 30.07%. It also gave a GI50 (OVCAR-5) of 5890 nM, a GI50 (SNB-75) of 1910 nM and a GI50 (OVCAR-4) of 5310 nM. The GI50 (PC-3 [6]) was 4450 nM, the GI50 (LOX IMVI) was 4170 nM and the Activity (MCF7 [7]) was 62.81%. It also gave an inhibition of growth at 10 µM (IMR-32) of 73%, a GI50 (SF-268) of 4310 nM and a GI50 (HOP-62) of 23000 nM. For the same molecule, the GI50 (HCT-15) was 2890 nM, the GI50 (SF-539) was 2840 nM and the GI50 (HCT-116) was 3700 nM. For the same molecule, the GI50 (U-251) was 4000 nM, the inhibition of growth at 10 µM (PC-3 [8]) was 33% and the GI50 (T47D) was 4030 nM. The GI50 (RPMI-8226) was 5430 nM, the GI50 (NCI-H460) was 3730 nM and the GI50 (786-0) was 7520 nM. For the same molecule, the GI50 (SR) was 3690 nM, the GI50 (ACHN) was 7770 nM and the GI50 (EKVX) was 5110 nM. It also gave a GI50 (DU-145) of 2040 nM.

Work on COc1ccc(/C=C\c2cc(OC)c(OC)c(OC)c2)cc1O [COMBRETASTATIN A4] yielded a GI50 (UACC-62) of 5 nM, a GI50 (SK-MEL-2) of 3 nM and a GI50 (A549 [1]) of 15 nM. It also gave a GI50 (SN12C) of 6 nM, a GI50 (CAKI-1) of 25 nM and a GI50 (MDA-MB-435) of 1 nM. The inhibition of growth at 10 µM (COLO 205 [2]) was 63%, the GI50 (RXF 393) was 2 nM and the GI50 (COLO 205 [3]) was 100 nM. It also gave a GI50 (OVCAR-8) of 3 nM, an inhibition of growth at 10 µM (A549 [4]) of 55% and a GI50 (Hs-578T) of 1 nM. The GI50 (SK-OV-3) was 63 nM, the GI50 (NCI/ADR-RES) was 1 nM and the GI50 (A498) was 6 nM. It also gave a GI50 (CCRF-CEM) of 2 nM, a GI50 (OVCAR-3) of 1 nM and a GI50 (SW-620) of 3 nM. For the same molecule, the GI50 (NCI-H522) was 1 nM, the GI50 (MOLT-4) was 3 nM and the Activity (MCF7 [5]) was 61.23%. The GI50 (OVCAR-5) was 100 nM, the GI50 (SNB-75) was 7 nM and the GI50 (OVCAR-4) was 15 nM. It also gave a GI50 (PC-3 [6]) of 1 nM, a GI50 (LOX IMVI) of 3 nM and an Activity (MCF7 [7]) of 24.5%. It also gave an inhibition of growth at 10 µM (IMR-32) of 89%, a GI50 (SF-268) of 6 nM and a GI50 (HOP-62) of 2 nM. The GI50 (HCT-15) was 3 nM, the GI50 (SF-539) was 2 nM and the GI50 (HCT-116) was 3 nM. It also gave a GI50 (U-251) of 7 nM, an inhibition of growth at 10 µM (PC-3 [8]) of 76% and a GI50 (T47D) of 10000 nM. It also gave a GI50 (RPMI-8226) of 3 nM, a GI50 (NCI-H460) of 7 nM and a GI50 (786-0) of 100 nM. It also gave a GI50 (SR) of 3 nM, a GI50 (ACHN) of 6 nM and a GI50 (EKVX) of 79 nM. The GI50 (DU-145) was 1 nM.
